Reference: ChEMBL document CHEMBL4350961, “Discovery of Pyrrolo[3,2- d]pyrimidin-4-one Derivatives as a New Class of Potent and Cell-Active Inhibitors of P300/CBP-Associated Factor Bromodomain” (J Med Chem, 2019)
Activity calls are given as the source filed them. The calls are words filed in the database; no cut-off is given here.

Assays:
[1] = molecular target: Transcription initiation factor TFIID subunit 1-like (Homo sapiens) (UniProt Q8IZX4); assay: Binding affinity to human partial length TAF1L bromodomain 2 (Q1523 to D1654 residues) expressed in bacterial expression system at 1 uM by BROMOscan assay
How it was run: (§1)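 BROMOscan bromodomain cross-screen run by an outside service, compound at 1 µM against 32 recombinant bromodomains. Binding given as percent of control.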

[2] = molecular target: BDNF/NT-3 growth factors receptor (Homo sapiens) (UniProt Q16620); assay: Inhibition of human TrkB (455 to end residues) using poly(Glu, Tyr) 4:1 as substrate measured after 40 mins in presence of [gamma33P]ATP by scintillation counting method
[3] = molecular target: Serine/threonine-protein kinase 4 (Homo sapiens) (UniProt Q13043); assay: Inhibition of recombinant full-length human MST1 at 10 uM using KKSRGDYMTMQIG as substrate measured after 40 mins in presence of [gamma33P]ATP by scintillation counting method
[4] = molecular target: Serine/threonine-protein kinase 33 (Homo sapiens) (UniProt Q9BYT3); assay: Inhibition of recombinant full-length human STK33 at 10 uM using myelin basic protein as substrate measured after 40 mins in presence of [gamma33P]ATP by scintillation counting method
[5] = molecular target: Phosphorylase b kinase gamma catalytic chain, skeletal muscle/heart isoform (Homo sapiens) (UniProt Q16816); assay: Inhibition of recombinant full-length human PhKgamma1 at 10 uM using KKLNRTLSFAEPG as substrate measured after 120 mins in presence of [gamma33P]ATP by scintillation counting method
[6] = system: Tyrosine-protein kinase ABL1 (Homo sapiens), P00519 [M351T]; assay: Inhibition of recombinant human ABL M351T mutant (27 to end residues) at 10 uM using EAIYAAPFAKKK as substrate measured after 40 mins in presence of [gamma33P]ATP by scintillation counting method
[7] = molecular target: MAPK/MAK/MRK overlapping kinase (Homo sapiens) (UniProt Q9UQ07); assay: Inhibition of recombinant human MOK (1 to 343 residues) at 10 uM using RSRSRSRSRSRSRSR as substrate measured after 40 mins in presence of [gamma33P]ATP by scintillation counting method
[8] = system: Hepatocyte growth factor receptor (Homo sapiens), P08581 [D1228H]; assay: Inhibition of recombinant human MET A1209G/V1290L/D1246H mutant (974 to end residues) at 10 uM using KKKGQEEEYVFIE as substrate measured after 40 mins in presence of [gamma33P]ATP by scintillation counting method
[9] = molecular target: Serine/threonine-protein kinase ICK (Homo sapiens) (UniProt Q9UPZ9); assay: Inhibition of recombinant human ICK (1 to 312 residues) at 10 uM using RRRFRPASPLRGPPK as substrate measured after 40 mins in presence of [gamma33P]ATP by scintillation counting method
[10] = molecular target: Ephrin type-A receptor 8 (Homo sapiens) (UniProt P29322); assay: Inhibition of recombinant human EphA8 (615 to 911 residues) at 10 uM using KTFCGTPEYLAPEVRREPRILSEEEQEMFRDFDYIADWC as substrate measured after 40 mins in presence of [gamma33P]ATP by scintillation counting method
[11] = molecular target: Serine/threonine-protein kinase 3 (Homo sapiens) (UniProt Q13188); assay: Inhibition of recombinant full-length human MST2 (2 to end residues) at 10 uM using myelin basic protein as substrate measured after 40 mins in presence of [gamma33P]ATP by scintillation counting method
[12] = system: Serine/threonine-protein kinase D1 (Homo sapiens), Q15139 [UNDEFINED MUTATION]; assay: Inhibition of recombinant full-length human PKCmu R135A mutant at 10 uM using KKLNRTLSVA as substrate measured after 40 mins in presence of [gamma33P]ATP by scintillation counting method
[13] = molecular target: Serine/threonine-protein kinase VRK1 (Homo sapiens) (UniProt Q99986); assay: Inhibition of human VRK1 at 10 uM by radiometric method
[14] = molecular target: Bromodomain adjacent to zinc finger domain protein 2A (Homo sapiens) (UniProt Q9UIF9); assay: Binding affinity to human partial length BAZ2A (M1792 to L1905 residues) expressed in bacterial expression system at 1 uM by BROMOscan assay; how it was run: as §1
[15] = molecular target: Bromodomain and WD repeat-containing protein 1 (Homo sapiens) (UniProt Q9NSI6); assay: Binding affinity to human partial length WDR9 bromodomain 2 (A1310 to E1430 residues) expressed in bacterial expression system at 1 uM by BROMOscan assay
How it was run: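 Outsourced competition-binding profiling (BROMOscan) at a single concentration of 1 µM against 32 recombinant bromodomains; binding expressed as percentage of control.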

[16] = molecular target: Serine/threonine-protein kinase SIK2 (Homo sapiens) (UniProt Q9H0K1); assay: Inhibition of human SIK2 (1 to 276 residues) using KKKVSRSGLYRSPSMPENLNRPR as substrate measured after 40 mins in presence of [gamma33P]ATP by scintillation counting method
How it was run: (§2)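 Kinase panel of 422 kinases screened by Eurofins KinaseProfiler at a single test-compound concentration of 10 µM.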

[17] = molecular target: AP2-associated protein kinase 1 (Homo sapiens) (UniProt Q2M2I8); assay: Inhibition of human AAK1 at 10 uM using peptide substrate measured after 120 mins in presence of [gamma33P]ATP by scintillation counting method; how it was run: as §2
[18] = molecular target: Serine/threonine-protein kinase 25 (Homo sapiens) (UniProt O00506); assay: Inhibition of human STK25 (1 to 308 residues) using RLGRDKYKTLRQIRQ as substrate measured after 40 mins in presence of [gamma33P]ATP by scintillation counting method; how it was run: as §2
[19] = molecular target: Activin receptor type-1 (Homo sapiens) (UniProt Q04771); assay: Inhibition of recombinant human ALK2 (142 to end residues) at 10 uM using casein as substrate measured after 40 mins in presence of [gamma33P]ATP by scintillation counting method
[20] = system: Protein kinase C eta type (Homo sapiens), P24723 [UNDEFINED MUTATION]; assay: Inhibition of recombinant human PKCeta V108L/G109R/L392Q mutant (2 to end residues) at 10 uM using ERMRPRKRQGSVRRRV as substrate measured after 40 mins in presence of [gamma33P]ATP by scintillation counting method
[21] = molecular target: Tyrosine-protein kinase ZAP-70 (Homo sapiens) (UniProt P43403); assay: Inhibition of recombinant full-length human ZAP70 at 10 uM using poly(Glu, Tyr) 4:1 as substrate measured after 40 mins in presence of [gamma33P]ATP by scintillation counting method
[22] = molecular target: Mitogen-activated protein kinase 8 (Homo sapiens) (UniProt P45983); assay: Inhibition of recombinant full-length human JNK1alpha1 at 10 uM using ATF2 as substrate measured after 40 mins in presence of [gamma33P]ATP by scintillation counting method
[23] = molecular target: Cyclin-dependent kinase-like 2 (Homo sapiens) (UniProt Q92772); assay: Inhibition of human CDKL2 at 10 uM by radiometric method; how it was run: as §2

Serine/threonine-protein kinase 3 (Homo sapiens), sequence (Q13188 whole entry): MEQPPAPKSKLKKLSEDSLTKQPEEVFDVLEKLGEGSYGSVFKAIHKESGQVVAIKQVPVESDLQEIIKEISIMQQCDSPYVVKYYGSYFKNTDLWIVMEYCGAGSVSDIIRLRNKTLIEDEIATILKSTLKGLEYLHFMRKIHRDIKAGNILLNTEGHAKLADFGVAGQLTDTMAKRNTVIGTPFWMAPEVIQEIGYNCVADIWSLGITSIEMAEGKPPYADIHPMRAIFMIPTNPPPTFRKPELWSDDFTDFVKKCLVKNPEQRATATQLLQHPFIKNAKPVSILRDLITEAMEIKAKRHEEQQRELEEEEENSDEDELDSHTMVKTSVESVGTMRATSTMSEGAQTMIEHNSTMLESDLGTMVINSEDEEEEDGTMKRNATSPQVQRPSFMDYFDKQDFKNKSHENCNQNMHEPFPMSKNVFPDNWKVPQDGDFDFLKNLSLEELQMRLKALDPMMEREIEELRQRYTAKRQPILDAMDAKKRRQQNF
Bromodomain and WD repeat-containing protein 1 (Homo sapiens), sequence (Q9NSI6 whole entry, the tested form may be a part): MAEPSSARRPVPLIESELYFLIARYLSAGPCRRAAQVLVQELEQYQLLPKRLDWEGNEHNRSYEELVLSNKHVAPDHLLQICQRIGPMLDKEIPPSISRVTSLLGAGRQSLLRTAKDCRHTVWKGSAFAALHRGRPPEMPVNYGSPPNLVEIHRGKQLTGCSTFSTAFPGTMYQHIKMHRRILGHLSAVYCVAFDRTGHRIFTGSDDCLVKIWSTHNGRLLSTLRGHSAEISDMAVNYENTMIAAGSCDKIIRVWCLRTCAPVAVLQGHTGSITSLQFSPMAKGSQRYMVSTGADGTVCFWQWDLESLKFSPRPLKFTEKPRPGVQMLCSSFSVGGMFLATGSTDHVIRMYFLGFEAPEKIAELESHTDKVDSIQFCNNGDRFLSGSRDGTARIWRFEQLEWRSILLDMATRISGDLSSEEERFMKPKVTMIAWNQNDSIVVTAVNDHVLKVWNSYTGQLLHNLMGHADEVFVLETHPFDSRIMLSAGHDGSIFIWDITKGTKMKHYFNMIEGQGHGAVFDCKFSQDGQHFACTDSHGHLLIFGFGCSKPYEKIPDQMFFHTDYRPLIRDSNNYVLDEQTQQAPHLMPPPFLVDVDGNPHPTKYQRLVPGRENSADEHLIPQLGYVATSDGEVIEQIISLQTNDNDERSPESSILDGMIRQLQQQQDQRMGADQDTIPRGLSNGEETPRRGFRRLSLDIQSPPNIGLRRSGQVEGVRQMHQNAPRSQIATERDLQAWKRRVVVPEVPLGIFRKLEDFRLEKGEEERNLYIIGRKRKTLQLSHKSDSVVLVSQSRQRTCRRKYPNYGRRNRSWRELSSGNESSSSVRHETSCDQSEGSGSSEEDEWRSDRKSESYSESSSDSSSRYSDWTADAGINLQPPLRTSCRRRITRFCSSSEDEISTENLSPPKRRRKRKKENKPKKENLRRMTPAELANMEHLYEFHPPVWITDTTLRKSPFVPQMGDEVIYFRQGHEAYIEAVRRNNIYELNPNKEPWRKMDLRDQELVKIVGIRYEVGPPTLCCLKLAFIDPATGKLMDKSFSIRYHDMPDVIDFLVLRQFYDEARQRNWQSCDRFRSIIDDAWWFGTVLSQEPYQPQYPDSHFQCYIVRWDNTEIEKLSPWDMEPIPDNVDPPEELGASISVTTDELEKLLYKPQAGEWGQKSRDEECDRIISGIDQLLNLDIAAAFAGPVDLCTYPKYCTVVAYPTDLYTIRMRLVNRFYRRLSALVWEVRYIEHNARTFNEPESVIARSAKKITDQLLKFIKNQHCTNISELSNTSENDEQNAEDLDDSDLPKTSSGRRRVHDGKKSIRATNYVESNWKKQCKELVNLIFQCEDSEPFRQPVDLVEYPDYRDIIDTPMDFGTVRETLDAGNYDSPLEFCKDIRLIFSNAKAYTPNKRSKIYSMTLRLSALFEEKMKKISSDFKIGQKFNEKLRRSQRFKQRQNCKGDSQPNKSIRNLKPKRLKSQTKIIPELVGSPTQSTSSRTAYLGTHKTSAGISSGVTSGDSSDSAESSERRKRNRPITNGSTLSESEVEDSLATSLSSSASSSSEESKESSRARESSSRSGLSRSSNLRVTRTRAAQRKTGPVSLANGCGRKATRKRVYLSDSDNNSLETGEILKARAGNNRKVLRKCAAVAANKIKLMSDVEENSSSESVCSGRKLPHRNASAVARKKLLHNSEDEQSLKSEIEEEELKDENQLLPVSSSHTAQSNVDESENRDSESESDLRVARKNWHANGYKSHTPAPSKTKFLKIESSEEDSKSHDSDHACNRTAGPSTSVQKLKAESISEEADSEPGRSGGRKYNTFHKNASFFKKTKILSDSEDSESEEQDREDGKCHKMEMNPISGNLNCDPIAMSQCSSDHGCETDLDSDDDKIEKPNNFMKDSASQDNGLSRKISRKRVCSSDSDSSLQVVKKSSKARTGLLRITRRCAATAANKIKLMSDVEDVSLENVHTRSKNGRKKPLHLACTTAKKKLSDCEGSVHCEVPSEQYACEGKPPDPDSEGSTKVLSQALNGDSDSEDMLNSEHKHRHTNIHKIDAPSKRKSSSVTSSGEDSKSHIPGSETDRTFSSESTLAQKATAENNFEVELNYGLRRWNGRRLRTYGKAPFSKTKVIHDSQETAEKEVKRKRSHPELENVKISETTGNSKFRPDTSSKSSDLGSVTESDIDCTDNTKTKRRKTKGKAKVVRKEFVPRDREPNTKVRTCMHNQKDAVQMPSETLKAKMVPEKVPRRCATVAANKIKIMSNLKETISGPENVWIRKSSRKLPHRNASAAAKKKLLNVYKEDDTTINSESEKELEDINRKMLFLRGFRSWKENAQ
Activin receptor type-1 (Homo sapiens), sequence (Q04771 whole entry): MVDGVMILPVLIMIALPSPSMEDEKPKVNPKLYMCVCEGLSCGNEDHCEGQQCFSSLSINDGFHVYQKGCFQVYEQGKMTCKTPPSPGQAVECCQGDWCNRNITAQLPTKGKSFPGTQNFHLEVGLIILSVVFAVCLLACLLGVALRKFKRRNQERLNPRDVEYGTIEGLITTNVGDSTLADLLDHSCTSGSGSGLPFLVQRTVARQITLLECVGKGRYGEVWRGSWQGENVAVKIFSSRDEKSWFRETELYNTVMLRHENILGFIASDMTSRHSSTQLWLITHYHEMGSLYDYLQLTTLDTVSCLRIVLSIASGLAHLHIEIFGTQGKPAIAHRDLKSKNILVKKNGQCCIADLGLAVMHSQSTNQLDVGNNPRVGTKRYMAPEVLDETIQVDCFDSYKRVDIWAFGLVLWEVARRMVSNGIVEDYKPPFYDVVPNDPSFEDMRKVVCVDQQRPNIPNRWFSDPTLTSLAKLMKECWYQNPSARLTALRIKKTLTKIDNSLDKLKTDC
Serine/threonine-protein kinase 25 (Homo sapiens), sequence (O00506 whole entry, looked up, the tested form may be a part): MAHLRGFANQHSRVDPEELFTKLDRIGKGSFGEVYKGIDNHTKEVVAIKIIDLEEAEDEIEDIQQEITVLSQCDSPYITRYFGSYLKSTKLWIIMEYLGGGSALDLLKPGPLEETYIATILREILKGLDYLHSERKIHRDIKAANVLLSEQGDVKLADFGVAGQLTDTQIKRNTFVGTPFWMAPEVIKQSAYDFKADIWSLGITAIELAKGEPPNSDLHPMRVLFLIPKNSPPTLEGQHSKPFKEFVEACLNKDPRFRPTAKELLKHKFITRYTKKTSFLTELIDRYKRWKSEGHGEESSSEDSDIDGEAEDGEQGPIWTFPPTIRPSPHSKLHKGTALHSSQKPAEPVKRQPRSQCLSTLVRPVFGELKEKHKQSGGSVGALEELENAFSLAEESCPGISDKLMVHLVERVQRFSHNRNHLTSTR
Tyrosine-protein kinase ZAP-70 (Homo sapiens), sequence (P43403 whole entry): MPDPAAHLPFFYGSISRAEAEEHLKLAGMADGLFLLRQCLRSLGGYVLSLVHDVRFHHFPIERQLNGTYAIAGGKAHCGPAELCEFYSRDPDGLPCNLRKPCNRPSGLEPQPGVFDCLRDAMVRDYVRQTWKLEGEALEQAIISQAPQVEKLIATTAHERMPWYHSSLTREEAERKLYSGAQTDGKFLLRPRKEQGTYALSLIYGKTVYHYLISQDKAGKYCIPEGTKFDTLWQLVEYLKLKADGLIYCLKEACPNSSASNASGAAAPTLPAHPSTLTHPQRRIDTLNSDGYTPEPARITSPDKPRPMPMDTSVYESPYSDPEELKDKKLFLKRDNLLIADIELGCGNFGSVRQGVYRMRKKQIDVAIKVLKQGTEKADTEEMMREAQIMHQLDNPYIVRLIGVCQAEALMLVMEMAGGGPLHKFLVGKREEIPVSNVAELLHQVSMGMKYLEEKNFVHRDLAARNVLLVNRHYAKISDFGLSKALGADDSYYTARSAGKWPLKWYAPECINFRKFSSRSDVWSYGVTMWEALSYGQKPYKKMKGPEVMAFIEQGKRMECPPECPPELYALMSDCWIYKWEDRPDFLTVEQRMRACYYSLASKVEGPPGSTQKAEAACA
Serine/threonine-protein kinase 33 (Homo sapiens), sequence (Q9BYT3 whole entry, looked up, canonical isoform): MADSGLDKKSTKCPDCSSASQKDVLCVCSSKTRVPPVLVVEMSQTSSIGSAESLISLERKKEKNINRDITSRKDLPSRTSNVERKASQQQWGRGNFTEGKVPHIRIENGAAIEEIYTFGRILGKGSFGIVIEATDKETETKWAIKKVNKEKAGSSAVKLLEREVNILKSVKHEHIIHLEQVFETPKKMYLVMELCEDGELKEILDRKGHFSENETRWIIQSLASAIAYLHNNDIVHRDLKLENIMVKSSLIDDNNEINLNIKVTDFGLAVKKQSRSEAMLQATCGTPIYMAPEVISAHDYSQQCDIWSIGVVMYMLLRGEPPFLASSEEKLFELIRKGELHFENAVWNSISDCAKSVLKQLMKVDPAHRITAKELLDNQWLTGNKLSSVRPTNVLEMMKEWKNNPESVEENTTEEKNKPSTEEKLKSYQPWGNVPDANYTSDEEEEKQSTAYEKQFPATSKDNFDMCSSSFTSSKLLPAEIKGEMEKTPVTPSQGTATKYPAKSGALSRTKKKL

CN1C[C@H](Nc2nc3cc[nH]c3c(=O)n2C)C[C@H](c2ccc3c(c2)OCCO3)C1
Activity [1]: inactive
inhibition [2]: inactive
inhibition [3]: inactive
inhibition [4]: inactive
inhibition [5]: inactive
inhibition [6]: inactive
inhibition [7]: inactive
inhibition [8]: inactive
inhibition [9]: inactive
inhibition [10]: inactive
inhibition [11]: inactive
inhibition [12]: inactive
inhibition [13]: inactive
Activity [14]: Active
Activity [15]: inactive
inhibition [16]: inactive
inhibition [17]: inactive
inhibition [18]: inactive
inhibition [19]: inactive
inhibition [20]: inactive
inhibition [21]: inactive
inhibition [22]: inactive
inhibition [23]: inactive
